# Reference: ChEMBL document CHEMBL1130425, “An orally bioavailable pyrrolinone inhibitor of HIV-1 protease: computational analysis and X-ray crystal structure of the enzyme complex” (J Med Chem, 1997)
# How the values were obtained:
# [1] = target: Human immunodeficiency virus type 1 protease (Human immunodeficiency virus 1, UniProt Q72874); test: Inhibition of HIV-1 protease
# [2] = target: Human immunodeficiency virus type 1 protease (Human immunodeficiency virus 1) (UniProt Q72874); test: Cellular antiviral activity against HIV-1 Protease
# [3] = Ratio of CIC95 to IC50 values
# Procedure, shortened: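 Ratio computed by dividing the cellular antiviral CIC95 by the IC50 from the purified HIV-1 protease inhibition assay, both in nM.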
SMILES,IC50 [1],IC95 [2],Ratio [3]
O=C(N[C@@H](Cc1ccccc1)[C@@H](O)C[C@]1(Cc2ccccc2)N=CC(C2c3ccccc3C[C@H]2O)=C1O)O[C@H]1CCOC1 (some centres undefined),2 nM,100 nM,
CC(C)(C)OC(=O)N[C@@H](Cc1ccccc1)[C@@H](O)C[C@]1(Cc2ccc(O)cc2)N=CC(C2c3ccccc3C[C@H]2O)=C1O (some centres undefined),6 nM,,
"CC(C)(C)OC(=O)N[C@@H](Cc1ccccc1)[C@@H](O)C[C@@](C)(Cc1ccccc1)C(=O)NC1c2ccccc2C[C@H]1O (single isomer, unassigned)",7 nM,,
"CC(C)(C)OC(=O)N[C@@H](Cc1ccccc1)[C@@H](O)CC1(Cc2ccccc2)CCN(C2c3ccccc3C[C@H]2O)C1=O (single isomer, unassigned)",86 nM,,
"CN(C(=O)[C@H](Cc1ccccc1)C[C@H](O)[C@H](Cc1ccccc1)NC(=O)OC(C)(C)C)C1c2ccccc2C[C@H]1O (single isomer, unassigned)",186 nM,,
"CC(C)(C)OC(=O)N[C@@H](Cc1ccccc1)[C@@H](O)C[C@@H](Cc1ccccc1)C(=O)NC1c2ccccc2C[C@H]1O (single isomer, unassigned)",,,1330

# Further lines, results first:
IC50 [1],IC95 [2],Ratio [3],SMILES
11.9 nM,800 nM,,CC(C)(C)OC(=O)N[C@@H](Cc1ccccc1)[C@@H](O)C[C@]1(Cc2ccccc2)N=CC(C2c3ccccc3C[C@H]2O)=C1O (some centres undefined)
,,10000,CC(C)C[C@H](NC(=O)[C@H](Cc1ccccc1)C[C@H](O)[C@H](Cc1ccccc1)NC(=O)OC(C)(C)C)C(=O)N[C@@H](Cc1ccccc1)C(N)=O
0.03 nM,3 nM,100,"O=C(N[C@@H](Cc1ccccc1)[C@@H](O)C[C@@H](Cc1ccccc1)C(=O)NC1c2ccccc2C[C@H]1O)OC1CCOC1 (single isomer, unassigned)"
,25 nM,,"CC(C)(C)NC(=O)[C@@H]1CN(Cc2cccnc2)CCN1C[C@@H](O)C[C@@H](Cc1ccccc1)C(=O)NC1c2ccccc2C[C@H]1O (single isomer, unassigned)"
